Converted amounts (≈) assume the structure as drawn.
Columns and labels:
Vero = test: Cytotoxicity against african green monkey Vero cells after 3 days by Alamar Blue assay; type: cell-based; settings: chlorocebus sabaeus, 72 h
[1] = test system: Mycobacterium tuberculosis; test: Antimycobacterial activity against Mycobacterium tuberculosis H37Rv after 24 hrs by microplate Alamar Blue assay; type: functional
Summary of the method: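 MIC99 by microplate Alamar Blue: DMSO stocks serially diluted 2-fold in 96-well plates; Mtb grown in 7H9 + 10% OADC + 0.05% Tween-80, used at mid-log phase, added to OD600 0.005; 6 days at 37 °C, then AlamarBlue added and a further 24 h at 37 °C; read by colour change; triplicate.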

[2] = test system: Mycobacterium tuberculosis; test: Antimycobacterial activity against Mycobacterium tuberculosis H37Rv W210 after 24 hrs by microplate Alamar Blue assay; type: functional
[3] = test system: Mycobacterium tuberculosis; test: Antimycobacterial activity against Mycobacterium tuberculosis H37Rv NHN382 after 24 hrs by microplate Alamar Blue assay; type: functional
[4] = biological target: T1, Cell division protein FtsZ (Mycobacterium tuberculosis) (UniProt P9WN95); test: (§1) Inhibition of Mycobacterium tuberculosis FtsZ polymerization
T1 sequence (whole entry): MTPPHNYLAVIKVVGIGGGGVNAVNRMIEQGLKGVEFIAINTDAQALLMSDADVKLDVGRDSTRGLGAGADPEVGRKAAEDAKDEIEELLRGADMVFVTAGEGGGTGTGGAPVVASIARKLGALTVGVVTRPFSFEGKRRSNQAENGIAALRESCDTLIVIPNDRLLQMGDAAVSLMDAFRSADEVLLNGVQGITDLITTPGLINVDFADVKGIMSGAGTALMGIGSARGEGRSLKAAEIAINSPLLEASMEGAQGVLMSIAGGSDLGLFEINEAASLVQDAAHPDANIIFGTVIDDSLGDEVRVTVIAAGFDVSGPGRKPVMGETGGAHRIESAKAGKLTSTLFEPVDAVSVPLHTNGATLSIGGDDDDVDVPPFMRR
Summary of the method: (§2)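 90° light scattering at 30 °C, excitation/emission 400 nm. Inhibitor at various concentrations preincubated in 50 mM MES, 5 mM MgCl2, 50 mM KCl, pH 6.5 to baseline. Mtb FtsZ (15 μM) then added; polymerization started with 5 mM GTP (20 μL into 1,000 μL final); monitored 30-60 min. DMSO-matched controls.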

[5] = biological target: T2, Cell division protein FtsZ (Mycobacterium tuberculosis, UniProt P9WN95); test: as §1; summary of the method: as §2
T2 sequence (P9WN95 whole entry): T1 sequence (whole entry)

## CCN(CC)c1cc2[nH]c(C3CCCCC3)nc2cc1NC(=O)c1ccc(C)cc1
Vero
  Cytotoxic concentration: > 400 µM
[1]
  MIC99: 15.1 µM (≈ 6.11 µg/mL)

## C=CCCOC(=O)Nc1cc2nc(C3CCCCC3)[nH]c2cc1N(CC)CC
Vero
  Cytotoxic concentration: > 400 µM
[2]
  MIC99: 4.2 µM (≈ 1.62 µg/mL)
[3]
  MIC99: 4.2 µM (≈ 1.62 µg/mL)

## CCN(CC)c1cc2[nH]c(C3CCCCC3)nc2cc1NC(=O)c1ccc(Cl)cc1
Vero
  Cytotoxic concentration: > 400 µM
[1]
  MIC99: 14.1 µM (≈ 5.99 µg/mL)

## CCN(CC)c1cc2[nH]c(C3CCCCC3)nc2cc1NC(=O)c1ccccc1
[4]
  Activity: Dose-dependent effect
[5]
  IC50: 6.21 µM
Vero
  Cytotoxic concentration: > 400 µM
[1]
  MIC99: 7.9 µM (≈ 3.09 µg/mL)

## CCN(CC)c1cc2[nH]c(C3CCCCC3)nc2cc1NC(=O)OCc1ccccc1
Vero
  Cytotoxic concentration: > 400 µM
[1]
  MIC99: 3.8 µM (≈ 1.6 µg/mL)

## CCN(CC)c1cc2[nH]c(C3CCCCC3)nc2cc1NC(=O)c1ccc(OC)cc1
Vero
  Cytotoxic concentration: > 400 µM
[1]
  MIC99: 7.4 µM (≈ 3.11 µg/mL)

## CCCCOC(=O)Nc1cc2nc(C3CCCCC3)[nH]c2cc1N1CCCC1
Vero
  Cytotoxic concentration: > 200 µM
[2]
  MIC99: 1 µM (≈ 0.385 µg/mL)
[3]
  MIC99: 1 µM (≈ 0.385 µg/mL)

## CCCCOC(=O)Nc1cc2nc(C3CCCCC3)[nH]c2cc1N(CC)CC
[5]
  IC50: 7.69 µM
Vero
  Cytotoxic concentration: > 400 µM
[2]
  MIC99: 4 µM (≈ 1.55 µg/mL)
[3]; Mycobacterium tuberculosis, H37Rv NHN382, 24 h, read-out: MIC99
  MIC99: 2 µM (≈ 0.773 µg/mL)

## CCOC(=O)Nc1cc(NC(C)=O)c2[nH]c(-c3ccccc3)nc2c1
Vero
  Cytotoxic concentration: > 200 µM
[2]; Mycobacterium tuberculosis, H37Rv W210, 24 h, read-out: MIC99
  MIC99: 4.6 µM (≈ 1.56 µg/mL)
[3]
  MIC99: 2.3 µM (≈ 0.778 µg/mL)

## CCCOC(=O)Nc1cc2nc(C3CCCCC3)[nH]c2cc1N(CC)CC
Vero
  Cytotoxic concentration: > 400 µM
[1]
  MIC99: 4.3 µM (≈ 1.6 µg/mL)

## O=C(Nc1cc2nc(C3CCCCC3)[nH]c2cc1N1CCCC1)OCc1ccccc1
Vero
  Cytotoxic concentration: > 200 µM
[2]
  MIC99: 3.7 µM (≈ 1.55 µg/mL)
[3]
  MIC99: 3.7 µM (≈ 1.55 µg/mL)

— ChEMBL document CHEMBL1649084, “Novel trisubstituted benzimidazoles, targeting Mtb FtsZ, as a new class of antitubercular agents” (J Med Chem, 2011)
